Measurements reported in ChEMBL document CHEMBL1122854, “Novel bis[1,6-dihydro-6,6-dimethyl-1,3,5-triazine-2,4-diamines] as antitrypanosomal agents” (1985).
Where “and” joins values, the source holds several entries; their conditions need not be identical. Identical values can stand only once.

Legend:
[1] = test system: Trypanosoma brucei rhodesiense; assay: Antitrypanosomal activity against Trypanosoma rhodesiense infections in mice, 424 mg/kg administered subcutaneously; assay type: functional; conditions: route subcutaneous
Outline: (§1)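 IUR/HA Swiss mice (six weeks old, 30-32 g) infected i.p. with Wellcome CT strain T. rhodesiense. A single subcutaneous dose in peanut oil was given about 2 h after inoculation, with five mice per dose level. Positive control was stilbamidine or 2-hydroxystilbamidine isethionate at 40 mg/kg. Deaths before day 4 were scored toxic, and 30-day survivors cured.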

Mus musculus [2] = assay: Antitrypanosomal activity was evaluated against Trypanosoma rhodesiense infections in mice, at dose 13 mg/kg, administered subcutaneously;Toxic; assay type: functional; conditions: route subcutaneous; outline: as §1
[3] = test system: Trypanosoma brucei rhodesiense; assay: Antitrypanosomal activity was evaluated against Trypanosoma rhodesiense infections in mice, at dose 26 mg/kg, administered subcutaneously; assay type: functional; conditions: route subcutaneous; outline: as §1
[4] = test system: Trypanosoma brucei rhodesiense; assay: Antitrypanosomal activity was evaluated against Trypanosoma rhodesiense infections in mice, at dose 106 mg/kg, administered subcutaneously; assay type: functional; conditions: route subcutaneous; outline: as §1
[5] = test system: Trypanosoma brucei rhodesiense; assay: Antitrypanosomal activity was evaluated against Trypanosoma rhodesiense infections in mice, at dose 1.6 mg/kg, administered subcutaneously; assay type: functional; conditions: route subcutaneous
Outline: (§2)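 Six-week-old IUR/HA Swiss mice (30-32 g), 5 per dose, infected ip with 0.5 mL of a 1:50 000 dilution of heparinized heart blood from donor mice infected 3 days before (Wellcome CT strain). Single sc dose in peanut oil about 2 h post-inoculation. Deaths before day 4 counted toxic. ΔMST versus untreated controls; survivors at 30 days counted cured.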

[6] = test system: Trypanosoma brucei rhodesiense; assay: Antitrypanosomal activity against Trypanosoma rhodesiense infections in mice, 3.3 mg/kg administered subcutaneously; assay type: functional; conditions: route subcutaneous; outline: as §2
[7] = test system: Trypanosoma brucei rhodesiense; assay: Antitrypanosomal activity against Trypanosoma rhodesiense infections in mice, 6.6 mg/kg administered subcutaneously; assay type: functional; conditions: route subcutaneous; outline: as §2
Mus musculus [8] = assay: Antitrypanosomal activity was evaluated against Trypanosoma rhodesiense infections in mice, at dose 0.8mg/kg, administered subcutaneously
Mus musculus [9] = assay: Antitrypanosomal activity was evaluated against Trypanosoma rhodesiense infections in mice, at dose 212 mg/kg, administered subcutaneously; Cures; assay type: functional; conditions: route subcutaneous; outline: as §1
Mus musculus [10] = assay: (§3) Antitrypanosomal activity was evaluated against Trypanosoma rhodesiense infections in mice, at dose 26 mg/kg, administered orally; Cures; assay type: functional
Outline: (§4)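 Oral dosing of IUR/HA Swiss mice (six weeks old, 30-32 g) infected i.p. with Wellcome CT strain T. rhodesiense, with five mice per dose level. Survival was followed for 30 days. Deaths before day 4 were counted as toxic and 30-day survivors as cured. ΔMST is the difference in mean survival time between treated and control mice.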

Mus musculus [11] = assay: Antitrypanosomal activity was evaluated against Trypanosoma rhodesiense infections in mice, at dose 106 mg/kg, administered orally; Cures; assay type: functional; outline: as §4
Mus musculus [12] = assay: Antitrypanosomal activity was evaluated against Trypanosoma rhodesiense infections in mice, at dose 424 mg/kg, administered orally; Cures; assay type: functional; outline: as §4
Mus musculus [13] = assay: (§5) Antitrypanosomal activity was evaluated against Trypanosoma rhodesiense infections in mice, at dose 424 mg/kg, administered orally; assay type: functional; conditions: route oral, 424 mg/kg; outline: as §4
Mus musculus [14] = assay: Antitrypanosomal activity was evaluated against Trypanosoma rhodesiense infections in mice, at dose 106 mg/kg, administered orally; assay type: functional; conditions: route oral
[15] = test system: Trypanosoma brucei rhodesiense; assay: Antitrypanosomal activity was evaluated against Trypanosoma rhodesiense infections in mice, at dose 212 mg/kg, administered subcutaneously; assay type: functional; conditions: route subcutaneous; outline: as §2
Mus musculus [16] = assay: Antitrypanosomal activity was evaluated against Trypanosoma rhodesiense infections in mice, at dose 26 mg/kg, administered orally; assay type: functional; conditions: route oral
Mus musculus [17] = assay: as §3; assay type: functional; remark: listed apart in the source
Mus musculus [18] = assay: as §5; assay type: functional; conditions: route oral
Mus musculus [19] = assay: Antitrypanosomal activity was evaluated against Trypanosoma rhodesiense infections in mice, at dose 13 mg/kg, administered subcutaneously; assay type: functional; conditions: route subcutaneous; outline: as §2

| SMILES | Toxic [1] | Toxic (Mus musculus [2]) | Toxic [3] | Toxic [4] | Delta MST [5] | Delta MST [6] | Delta MST [7] | Delta MST (Mus musculus [8]) | Cures (Mus musculus [9]) | Cures (Mus musculus [10]) | Cures (Mus musculus [11]) | Cures (Mus musculus [12]) | Toxic (Mus musculus [13]) | Delta MST (Mus musculus [14]) | Delta MST [15] | Delta MST (Mus musculus [16]) | Delta MST (Mus musculus [17]) | Delta MST (Mus musculus [18]) | Delta MST (Mus musculus [19]) |
| --- | --- | --- | --- | --- | --- | --- | --- | --- | --- | --- | --- | --- | --- | --- | --- | --- | --- | --- | --- |
| CC1(C)N=C(N)N=C(N)N1c1cccc(NC(=O)Nc2cccc(N3C(N)=NC(N)=NC3(C)C)c2)c1.Cl.Cl | 5 | 3 | 5 | 5 | 0 days | 0 days | 0 days | 0.2 days |  |  |  |  |  |  |  |  |  |  |  |
| CC1(C)N=C(N)N=C(N)N1c1ccc(/N=N/c2ccc(N3C(N)=NC(N)=NC3(C)C)cc2)cc1.Cl.Cl |  |  |  |  | 0 days | 0.2 days | 1 days |  | 4 | 4 and 5 | 4 and 5 | 4 | 2 and 1 | 5.9 days | 0.9 days | 1 days | 1.9 days | 0.1 days | 1.6 days |
